Compound activity (PubChem)
An excerpt weighted towards active compounds, which were near 3.8% of everything screened.
hERG protect = hERG rescue from dofetilide block, primary screen, cell-based, CHO-hERG, FluxOR thallium flux, dofetilide IC70. Voltage-gated inwardly rectifying potassium channel KCNH2 (Homo sapiens), Q12809. dofetilide IC70 present. activation (rescue from dofetilide block), less the hit threshold, % at 10 µM. hit rate 0.51% among 310,000. AID 1511, 2009;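 active means activation above the mean of controls blocked by dofetilide plus 5 SD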;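 further: thallium influx through hERG after potassium depolarization seen as dye fluorescence rise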
KCNQ1 pot = potentiators or activators of KCNQ1 channel, primary screen, cell-based, thallium flux, high-throughput | CHO-K1 KCNQ1, thallium flux FluxOR fluorescence; stronger effect = higher value | B-score at 10 µM | AID 2648, 2010 | Potassium voltage-gated channel subfamily KQT member 1 (Homo sapiens), P51787 | hit rate 0.35% among 310,000;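 active means fluorescence ratio B-score, a plate-corrected score, at least three library SD, with initial intensity B-score within 5 SD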
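System: CHO-K1 cells stably expressing KCNQ1 / Medium: assay buffer for compound exposure, DMSO matched across wells / Reagent: thallium- and potassium-containing depolarizing buffer / Compound: one concentration, matched DMSO / Incubation: 20 min compound pretreatment at room temperature / Measured by: kinetic FluxOR fluorescence, 10 s baseline plus 110 s post-stimulus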
Kir21 block = inhibitors of mouse Kir2.1 inward-rectifier potassium channel. Inward rectifier potassium channel 2 (Mus musculus), P35561. HEK293-Kir2.1, FluxOR thallium flux fluorescence; stronger effect = lower value. B-score at 10 µM. hit rate 0.85% among 310,000. AID 1672, 2009;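 active means fluorescence ratio B-score at or below minus 3 SD of library scores, with starting-brightness B-score within 2 SD, cut at about -4.2 in these data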;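 further: channel flux triggered by added potassium and thallium sulfate stimulus; B-score of peak minus minimum fluorescence over baseline after thallium stimulus; more negative B-score means stronger Kir2.1 block with less thallium influx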
KCNK9 inh = KCNK9 potassium channel inhibitors, primary screen, HEK293 cells, thallium flux; Potassium channel subfamily K member 9 (Homo sapiens), Q9NPC2; FluxOR thallium flux fluorescence; stronger effect = lower value; B-score at 10 µM; hit rate 1.2% among 310,000;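 active means ratio B-score over 3 SD below the library mean, with starting fluorescence within 5 SD of its mean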;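 further: negative B-score means less thallium flux so channel inhibition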
KCNQ1 inh = inhibitors of human KCNQ1 channel, primary screen, cell-based, thallium flux, high-throughput | B-score at 10 µM | CHO-K1 KCNQ1, FluxOR thallium flux fluorescence; stronger effect = higher value | Potassium voltage-gated channel subfamily KQT member 1 (Homo sapiens), P51787 | hit rate 1.3% among 310,000;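 active means compounds whose thallium flux B-score, printed positive for inhibition, exceeds three library SD while starting fluorescence stays within three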;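 further: channel opened by potassium depolarization with thallium stimulus after 20 min compound exposure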
KCNK3 inh = human KCNK3 channel inhibitors, primary screen, CHO cells, FluxOR thallium flux, B-score. Potassium channel subfamily K member 3 (Homo sapiens), O14649. FluxOR fluorescence; stronger effect = lower value. B-score at 10 µM. hit rate 0.84% among 340,000;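 active means B-score under library mean minus 4 SD, starting fluorescence ratio at most library mean plus 5 SD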;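 further: more negative B-score means stronger inhibition of thallium flux through KCNK3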
An asterisk follows results filed as active; i = inactive; . = not tested or not shown.

SMILES | hERG protect | KCNQ1 pot | Kir21 block | KCNK9 inh | KCNQ1 inh | KCNK3 inh
Cc1c(C#N)c(O)[nH]c(=O)c1N=Nc1ccc(Br)cc1C(=O)O | 4.6* | i | -0.41 | i | i | i
CC(C)Cn1c(SCC(=O)N2CCCc3ccccc32)nc2ccccc2c1=O | -10 | i | -0.05 | i | 6* | .
c1cncc(-c2nc(NCc3ccco3)c3ccccc3n2)c1 | -16 | i | 2.3 | i | i | i
Cc1ccccc1CS(=O)(=O)c1cn(CC(=O)N2CCC(C)CC2)c2ccccc12 | -17 | i | -0.3 | i | i | i
CCO[C@@H]1OC(C(=O)N2CCCCCCC2)=C[C@H](c2csc3ccccc23)[C@H]1CCCO | -11 | i | -2 | i | i | i
COc1ccc(CNCc2ccc3ccccc3c2)c(OC)c1 | -7 | i | -8.5* | i | i | i
NC(=O)c1cccc2c(=O)oc3ccccc3c12 | -9 | i | -1.7 | i | i | i
O=C(CCCOc1ccccc1)N1CCc2ccccc2C1 | -6 | i | -0.03 | i | i | i
C/C(=N\NC(=O)C1(C)CC1(Br)Br)c1cccc(NC(=O)C2CCC2)c1 (stereo unspecified) | -11 | i | 0.55 | -7.4* | i | i
O=C(NCc1ccc2c(c1)OCO2)c1ccc(S(=O)(=O)N2CCOCC2)cc1 | -6 | i | 0.13 | i | i | i
Cc1c(C(=O)N2CCN(Cc3ccc4c(c3)OCO4)CC2)sc2ncnc(N3CCN(c4ccccc4)CC3)c12 | -17 | i | 1.2 | i | 7* | i
C=CCn1c(C)cc(-c2csc(NC)n2)c1C | . | . | . | . | . | i
COc1ccc2cc(C(=O)N/N=C/c3sc4ccccc4c3O)ccc2c1 | -14 | i | -7.2 | i | 9* | i
COC(=O)C1=C(C)N(CCc2ccc(OC)c(OC)c2)C(=O)C1 | -6 | i | 0 | i | i | i
CCOc1ccc2c(c1)C(c1ccc(C)o1)=NNC(c1ccncc1)=N2 | -14 | i | 0.05 | i | i | i
Cc1ccc(C(=O)NCCSCc2ccc(Cl)cc2Cl)cc1[N+](=O)[O-] | -7 | i | 0.46 | i | 8* | i
CCC(C(=O)NCCCN(CC)Cc1ccccc1)n1nc(C)c2sc3ccccc3c2c1=O (stereo unspecified) | -8 | i | -9.5* | i | i | i
CS(=O)c1ccccc1COC(=O)Nc1ccc(Cl)cc1 (stereo unspecified) | -5 | i | 1 | i | i | i
O=C(N/N=C/c1cc([N+](=O)[O-])ccc1O)c1cc(-c2ccccc2)nc2ccccc12 | -6 | i | 1.3 | i | 7* | i
CCCCC1(Cc2cccc([N+](=O)[O-])c2)C(=O)N(c2ccccc2)N(c2ccccc2)C1=O | -7 | i | -0.51 | i | 6* | i
Cc1ccc(S(=O)(=O)NCc2ccc(C(=O)N3CCN(Cc4ccccc4)CC3)cc2)cc1 | -4 | i | 0.17 | i | i | -9.3*
COc1ccc(-n2c(C)nn(CCOc3ccccc3)c2=O)cc1 | -5 | i | -1.2 | i | i | i
CN(C)CCNC(=O)c1ccc2c(c1)N(Cc1ccc(F)cc1)CCS2 | -7 | i | -2.6 | i | i | i
CC(=O)c1c(C)nc2ccc(Br)cc2c1-c1ccccc1 | -14 | i | -3.3 | i | i | i
COc1ccc2oc(C(=O)N3CCN(C/C=C/c4ccccc4)CC3)c(C)c2c1 | . | . | . | . | . | i
Cc1ccc(-c2cc(C(=O)Nc3cc(C)ccc3O)no2)cc1 | -8 | i | 1.9 | -7.8* | i | i
CCOC(=O)C1=NN(C(=O)c2ccc(OC)cc2)C(O)(c2ccc(Cl)cc2)C1 (stereo unspecified) | 40* | 56* | 1 | i | i | i
COc1ccc(C2CC(=O)C=C(NC3CCCC3)C2)cc1 (stereo unspecified) | -9 | i | -0.95 | i | i | i
Cc1cccc(S(=O)(=O)Nc2cccc3c2C(=O)c2ccccc2-3)c1 | -10 | 9* | 0.72 | i | i | i
